Measured values from ChEMBL document CHEMBL1121902 (J Med Chem, 1981).
Counter-ions that a name gives are not always drawn.

How the values were obtained:
[1] = Beta adrenergic receptor antagonist potency relative to propranolol.; format: functional
Method in brief: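 Pentobarbital-anesthetized mongrel dogs. Isoproterenol dose-response curves (heart rate, contractile force, femoral artery flow) repeated after cumulative doses of 10, 100 and 1000 µg/kg of racemic hydrochloride in isotonic saline. Apparent pA2 taken from the curve shifts. […] One compound per dog, four dogs each.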

[2] = Partition coefficient (logD7.4); format: physicochemical; conditions: octanol/water, pH 7.4
Method in brief: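 Distribution between 1-octanol and 0.16 M pH 7.4 phosphate buffer (mutually presaturated). Compound at 10^-4 M in buffer was shaken 15 min with an equal volume of octanol, then centrifuged 10 min. Run in triplicate.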

Canis familiaris [3] = assay: Compound was tested for its ability to block isoproterenol-induced vasodilation in anesthetized dogs.; conditions: Canis lupus familiaris, read-out: pA2 app (converted)
Canis familiaris [4] = assay: Concentration required to decrease hindlimb perfusion pressure(55 mmHg) in anesthetized dogs after intra arterial administration.; format: functional, Canis lupus familiaris, Artery
Method in brief: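 Anesthetized mongrel dogs, vascularly isolated pump-perfused hindlimb held at constant blood flow. Vascular resistance was read as change in perfusion pressure. Bolus intraarterial injections into the perfusion circuit, drugs in isotonic saline, rising doses with compound order randomized at each level. Dose to lower perfusion pressure by 55 mmHg was taken. Four dogs, mean ± SE.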

Canis familiaris [5] = organism: Canis familiaris; assay: Vasodilator potency relative to propranolol.; format: functional, Canis lupus familiaris
Method in brief: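 Anesthetized mongrel dogs with a vascularly isolated, pump-perfused hindlimb at constant blood flow; the read-out is the fall in perfusion pressure. Bolus intraarterial injections in isotonic saline into the perfusion system, lowest doses first, compound order randomized at each level; four dogs. Dose to lower pressure 55 mmHg determined.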

Canis familiaris [6] = assay: Compound was tested for its ability to block isoproterenol-induced increases in heart rate(HR) in anesthetized dogs.; conditions: Canis lupus familiaris, read-out: pA2 app (converted)
Canis familiaris [7] = assay: Compound was tested for its ability to block isoproterenol-induced contractile force in anesthetized dogs.; conditions: Canis lupus familiaris, read-out: pA2 app (converted)

| Relative potency [1] | logD [2] | SMILES | Kb (Canis familiaris [3]) | Dose (Canis familiaris [4]) | Relative potency (Canis familiaris [5]) | Kb (Canis familiaris [6]) | Kb (Canis familiaris [7]) |
| --- | --- | --- | --- | --- | --- | --- | --- |
| 0.03 | 1.66 | CC(C)NCC(O)COc1c(O)ccc2ccccc12 (stereo not given) | 468 nM | 0.52 mg | 1.07 | 1350 nM | 646 nM |
| 0.17 | 1.4 | CC(C)NCC(O)COc1cccc2cccc(O)c12 (stereo not given) | 55 nM | 0.58 mg | 0.94 | 229 nM | 155 nM |
| 0.77 | 0.53 | CC(C)NCC(O)COc1ccc(O)c2ccccc12 (stereo not given) [4-HYDROXYPROPRANOLOL SULFATE] | 31.6 nM | 4.35 mg | 0.13 | 45.7 nM | 28.8 nM |
| 0.56 | 0.56 | CC(C)NCC(O)COc1cccc2c(O)cccc12 (stereo not given) | 20.9 nM | 1.95 mg | 0.28 | 75.9 nM | 32.4 nM |
| 3.82 | 0.46 | CC(C)NCC(O)COc1cccc2cc(O)ccc12 (stereo not given) | 4.47 nM | 2.45 mg | 0.22 | 9.77 nM | 4.37 nM |
| 0.95 | 0.62 | CC(C)NCC(O)COc1cccc2ccc(O)cc12 (stereo not given) | 26.3 nM | 2.8 mg | 0.2 | 56.2 nM | 17.4 nM |
| 0.16 | 0.57 | CC(C)NCC(O)COc1cc(O)cc2ccccc12 (stereo not given) | 58.9 nM | 10 mg | 0.06 | 288 nM | 107 nM |
| – | – | CC(C)NCC(O)COc1cccc2ccccc12 (stereo not given) [PROPRANOLOL] | – | 0.55 mg | – | – | – |
